Measurements: ChEMBL document CHEMBL1153403, “Design, synthesis, and evaluation of novel fluoroquinolone-aminoglycoside hybrid antibiotics” (J Med Chem, 2009)
In brackets after ≈: the same amount, converted by molar mass.

Tests used:
Escherichia coli [1] = assay: Antibacterial activity against Escherichia coli R477-100 by double-microdilution method; type: functional
Escherichia coli [2] = assay: Antibacterial activity against kanamycin-resistant Escherichia coli AG100A expressing aminoglycosides resistant APH(3')-1 enzyme by double-microdilution method; type: functional
Bacillus subtilis = assay: Antibacterial activity against aminoglycosides-susceptible Bacillus subtilis ATCC 6633 by double-microdilution method; type: functional
Staphylococcus aureus = assay: Antibacterial activity against methicillin-resistant Staphylococcus aureus ATCC 43300 by double-microdilution method; type: functional
Escherichia coli [3] = assay: Antibacterial activity against Escherichia coli ATCC 25922 by double-microdilution method; type: functional
Escherichia coli [4] = assay: Antibacterial activity against kanamycin-resistant Escherichia coli AG100B expressing aminoglycosides resistant APH(3')-1 enzyme by double-microdilution method; type: functional
[5] = Inhibition of Escherichia coli topoisomerase 4 assessed as reduction in supercoiled pBR322 DNA relaxation activity after 30 mins by electrophoresis; conditions: read-out: IC50
Procedure, shortened: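 E. coli TopoIV relaxation of supercoiled pBR322 in 40 mM HEPES-KOH pH 7.6 with 100 mM potassium glutamate, 10 mM Mg(OAc)₂, 10 mM DTT, 1 mM ATP and 50 µg/mL albumin. Incubated 37 °C for 30 min, stopped with EDTA, loading dye and chloroform/isoamyl alcohol, then run on 1% agarose. Supercoiled DNA percentage was quantified from gel images. IC50 is the 50% reduction versus drug-free control.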

Escherichia coli [6] = assay: Inhibition of protein synthesis in Escherichia coli S30 extracts assessed as luciferase activity after 1 hr by coupled transcription/translation assay; type: functional; conditions: Escherichia coli, 1 h; read-out: IC50
Procedure, shortened: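 Coupled transcription/translation of the pBESTluc plasmid in E. coli S30 extract with varying compound concentrations, 37 °C for 60 min. Reactions were cooled on ice, diluted in Tris-phosphate pH 7.8 reagent, and luciferase luminescence was read immediately after substrate addition. IC50 came from concentration-response curves fitted to at least two independent experiments.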

[7] = Inhibition of Escherichia coli DNA gyrase assessed as reduction in relaxed pBR322 DNA supercoiling activity after 1 hr by electrophoresis; conditions: read-out: IC50
Procedure, shortened: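 Supercoiling of relaxed pBR322 (12.5 ng/µL) by E. coli DNA gyrase in 35 mM Tris-Cl pH 7.5 with 24 mM KCl, 4 mM MgCl₂, 2 mM DTT, 1.8 mM spermidine, 1 mM ATP, 6.5% glycerol and 0.1 mg/mL BSA. Incubated 37 °C for 1 h, stopped with loading dye plus chloroform/isoamyl alcohol, and resolved on 1% agarose. IC50 is the concentration halving activity versus drug-free control.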

Escherichia coli [8] = assay: Antibacterial activity against aminoglycosides-resistant Escherichia coli BL21 harboring pETSACG1 expressing APH(3')-3a enzyme by double-microdilution method; type: functional
Escherichia coli [9] = assay: Resistance index, MIC for aminoglycosides-resistant Escherichia coli XL1-blue harboring pET9d expressing APH(3')-1a enzyme to MIC for Escherichia coli XL1-blue; type: functional
Procedure, shortened: (§1)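 Ratio of MIC on the plasmid-bearing resistant strain to MIC on its background strain (pETSACG1 vs BL21; pET9d or pSF815 vs XL1 blue). MICs by NCCLS double microdilution from starting concentrations of 384 and 1.5 µg/mL, in duplicate, two to four experiments.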

Escherichia coli [10] = assay: Resistance index, MIC for aminoglycosides-resistant Escherichia coli XL1-blue harboring pSF815 expressing AAC(6')-APH(2'') enzyme to MIC for Escherichia coli XL1-blue; type: functional; procedure, shortened: as §1
Escherichia coli [11] = assay: Antibacterial activity against Escherichia coli XL1-blue by double-microdilution method; type: functional
Escherichia coli [12] = assay: Antibacterial activity against aminoglycosides-resistant Escherichia coli XL1-blue harboring pSF815 expressing AAC(6')-APH(2'') enzyme by double-microdilution method; type: functional
Escherichia coli [13] = assay: Resistance index, MIC for aminoglycosides-resistant Escherichia coli BL21 harboring pETSACG1 expressing APH(3')-3a enzyme to MIC for Escherichia coli BL21; type: functional; procedure, shortened: as §1
Escherichia coli [14] = assay: Antibacterial activity against Escherichia coli BL21 by double-microdilution method; type: functional
Escherichia coli [15] = assay: Antibacterial activity against aminoglycosides-resistant Escherichia coli XL1-blue harboring pET9d expressing APH(3')-1a enzyme by double-microdilution method; type: functional

Row | SMILES | MIC (Escherichia coli [1]) [µg/mL] | MIC (Escherichia coli [2]) [µg/mL] | MIC (Bacillus subtilis) [µg/mL] | MIC (Staphylococcus aureus) [µg/mL] | MIC (Escherichia coli [3]) [µg/mL] | MIC (Escherichia coli [4]) [µg/mL] | IC50 [5] [nM] | IC50 (Escherichia coli [6]) [nM] | IC50 [7] [nM] | MIC (Escherichia coli [8]) [µg/mL] | Ratio (Escherichia coli [9]) | Ratio (Escherichia coli [10]) | MIC (Escherichia coli [11]) [µg/mL] | MIC (Escherichia coli [12]) [µg/mL] | Ratio (Escherichia coli [13]) | MIC (Escherichia coli [14]) [µg/mL] | MIC (Escherichia coli [15]) [µg/mL]
1 | NC[C@@H]1O[C@H](O[C@H]2[C@@H](O)[C@H](O[C@@H]3[C@@H](O)[C@H](N)C[C@H](N)[C@H]3O[C@H]3O[C@H](CN)[C@@H](O)[C@H](O)[C@H]3N)O[C@@H]2C(=O)Nc2ccc(-c3cn(CCOCCN4CCN(c5cc6c(cc5F)c(=O)c(C(=O)O)cn6C5CC5)CC4)nn3)cc2)[C@H](N)[C@@H](O)[C@@H]1O | 24 (≈ 20.5 µM) | 1.5 (≈ 1.28 µM) | 12 (≈ 10.2 µM) | 24 (≈ 20.5 µM) | 12 (≈ 10.2 µM) | 12 (≈ 10.2 µM) |  |  |  |  |  |  |  |  |  |  | 
2 | NC[C@@H]1O[C@H](O[C@H]2[C@@H](O)[C@H](O[C@@H]3[C@@H](O)[C@H](N)C[C@H](N)[C@H]3O[C@H]3O[C@H](CN)[C@@H](O)[C@H](O)[C@H]3N)O[C@@H]2C(=O)Nc2ccc(-c3cn(CC(O)CN4CCN(c5cc6c(cc5F)c(=O)c(C(=O)O)cn6C5CC5)CC4)nn3)cc2)[C@H](N)[C@@H](O)[C@@H]1O (some centres undefined) | 6 (≈ 5.18 µM) | 0.75 (≈ 0.648 µM) | 6 (≈ 5.18 µM) | 24 (≈ 20.7 µM) | 3 (≈ 2.59 µM) | 6 (≈ 5.18 µM) | 580 | 2200 | 73 |  |  |  |  |  |  |  | 
3 | NC[C@@H]1O[C@H](O[C@H]2[C@@H](O)[C@H](O[C@@H]3[C@@H](O)[C@H](N)C[C@H](N)[C@H]3O[C@H]3O[C@H](CN)[C@@H](O)[C@H](O)[C@H]3N)O[C@@H]2C(=O)Nc2ccc(-c3cn(CCCCN4CCN(c5cc6c(cc5F)c(=O)c(C(=O)O)cn6C5CC5)CC4)nn3)cc2)[C@H](N)[C@@H](O)[C@@H]1O | 12 (≈ 10.4 µM) | 1.5 (≈ 1.3 µM) | 6 (≈ 5.19 µM) | 24 (≈ 20.8 µM) | 6 (≈ 5.19 µM) | 24 (≈ 20.8 µM) |  |  |  |  |  |  |  |  |  |  | 
4 | NC[C@@H]1O[C@H](O[C@H]2[C@@H](O)[C@H](O[C@@H]3[C@@H](O)[C@H](N)C[C@H](N)[C@H]3O[C@H]3O[C@H](CN)[C@@H](O)[C@H](O)[C@H]3N)O[C@@H]2C(=O)NCc2cn(CCCN3CCN(c4cc5c(cc4F)c(=O)c(C(=O)O)cn5C4CC4)CC3)nn2)[C@H](N)[C@@H](O)[C@@H]1O | 12 (≈ 11.1 µM) | 1.5 (≈ 1.39 µM) | 6 (≈ 5.55 µM) | 48 (≈ 44.4 µM) | 6 (≈ 5.55 µM) | 12 (≈ 11.1 µM) |  |  |  |  |  |  |  |  |  |  | 
5 | NC[C@@H]1O[C@H](O[C@H]2[C@@H](O)[C@H](O[C@@H]3[C@@H](O)[C@H](N)C[C@H](N)[C@H]3O[C@H]3O[C@H](CN)[C@@H](O)[C@H](O)[C@H]3N)O[C@@H]2C(=O)NCc2cn(CCN3CCN(c4cc5c(cc4F)c(=O)c(C(=O)O)cn5C4CC4)CC3)nn2)[C@H](N)[C@@H](O)[C@@H]1O | 12 (≈ 11.3 µM) | 1.5 (≈ 1.41 µM) | 3 (≈ 2.81 µM) | 24 (≈ 22.5 µM) | 6 (≈ 5.63 µM) | 12 (≈ 11.3 µM) |  |  |  |  |  |  |  |  |  |  | 
6 | NC[C@@H]1O[C@H](O[C@H]2[C@@H](O)[C@H](O[C@@H]3[C@@H](O)[C@H](N)C[C@H](N)[C@H]3O[C@H]3O[C@H](CN)[C@@H](O)[C@H](O)[C@H]3N)O[C@@H]2C(=O)NCc2cn(Cc3cccc(CN4CCN(c5cc6c(cc5F)c(=O)c(C(=O)O)cn6C5CC5)CC4)c3)nn2)[C@H](N)[C@@H](O)[C@@H]1O | 6 (≈ 5.25 µM) | 0.75 (≈ 0.657 µM) | 3 (≈ 2.63 µM) | 6 (≈ 5.25 µM) | 6 (≈ 5.25 µM) | 12 (≈ 10.5 µM) |  |  |  | 0.4 (≈ 0.35 µM) | 1 | 4 | 6 (≈ 5.25 µM) | 24 (≈ 21 µM) | 1 | 0.4 (≈ 0.35 µM) | 6 (≈ 5.25 µM)
7 | NC[C@@H]1O[C@H](O[C@H]2[C@@H](O)[C@H](O[C@@H]3[C@@H](O)[C@H](N)C[C@H](N)[C@H]3O[C@H]3O[C@H](CN)[C@@H](O)[C@H](O)[C@H]3N)O[C@@H]2C(=O)Nc2ccc(-c3cn(CCCCCN4CCN(c5cc6c(cc5F)c(=O)c(C(=O)O)cn6C5CC5)CC4)nn3)cc2)[C@H](N)[C@@H](O)[C@@H]1O | 12 (≈ 10.3 µM) | 1.5 (≈ 1.28 µM) | 12 (≈ 10.3 µM) | 48 (≈ 41 µM) | 6 (≈ 5.13 µM) | 24 (≈ 20.5 µM) |  |  |  |  |  |  |  |  |  |  | 
8 | NC[C@@H]1O[C@H](O[C@H]2[C@@H](O)[C@H](O[C@@H]3[C@@H](O)[C@H](N)C[C@H](N)[C@H]3O[C@H]3O[C@H](CN)[C@@H](O)[C@H](O)[C@H]3N)O[C@@H]2C(=O)Nc2ccc(-c3cn(Cc4cccc(CN5CCN(c6cc7c(cc6F)c(=O)c(C(=O)O)cn7C6CC6)CC5)c4)nn3)cc2)[C@H](N)[C@@H](O)[C@@H]1O | 6 (≈ 4.98 µM) | 1.5 (≈ 1.25 µM) | 6 (≈ 4.98 µM) | 12 (≈ 9.96 µM) | 12 (≈ 9.96 µM) | 12 (≈ 9.96 µM) |  |  |  |  |  |  |  |  |  |  | 
